Measurements taken from ChEMBL document CHEMBL2311531, “Synthesis and antioxidant activities of 2-oxo-quinoline-3-carbaldehyde Schiff-base derivatives” (Bioorg Med Chem Lett, 2013).

How the values were obtained:
Assay type in all cases: functional; call rule not given here
[1] = Antioxidant activity assessed as ABTS radical scavenging activity after 3 mins by spectrophotometry
Method in brief: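 ABTS radical cation from 2 mM ABTS stock in PBS pH 7.4 reacted with 70 mM K2S2O8, standing in dark at room temperature 15-16 h; diluted with PBS to A734 0.700 ± 0.030. Sample solutions at several concentrations mixed with radical solution, absorbance read after 3 min at ambient temperature; PBS blank. Triplicate; IC50 as concentration scavenging 50% of radicals.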

[2] = Antioxidant activity assessed as superoxide anion radical scavenging activity after 5 mins by spectrophotometry
Method in brief: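 Pyrogallol autoxidation at room temperature: sample in DMF at various concentrations added to 0.05 M Tris-HCl with 30 mM 1,2,3-trihydroxybenzene (stock), 5 min reaction, stopped with 8.0 M HCl (stock), A320 read against blank. Scavenging % from absorbance with vs without sample; triplicate; IC50 as concentration scavenging 50% of radicals.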

[3] = Antioxidant activity assessed as hydroxyl radical scavenging activity after 1 hr by spectrophotometry
Method in brief: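 Salicylate method: 20 mM sodium salicylate, 1.5 mM FeSO4, sample at various concentrations and 6 mM H2O2 (stock levels) mixed, held 1 h in 37 °C water bath, A510 read against blank. Scavenging % from absorbance with vs without sample; triplicate; IC50 as concentration scavenging 50% of radicals.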

[4] = Antioxidant activity assessed as DPPH scavenging activity after 30 mins by spectrophotometry
Method in brief: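 Sample in DMF at several concentrations added to 0.004% (w/v) DPPH in ethanol, incubated at 37 °C, A517 read after 30 min. Scavenging % = (Acontrol − Atest)/Acontrol × 100, control lacking scavenger. Triplicate; IC50 as concentration scavenging 50% of radicals.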

CCCC/N=C/c1cc2ccccc2[nH]c1=O
IC50 [1]: 1810 µM | IC50 ([2]; read-out: IC50): 246 µM | IC50 ([3]; read-out: IC50): 7680 µM | IC50 ([4]; read-out: IC50): 439 µM

CCCC/N=C/c1cc2cc(C)ccc2[nH]c1=O
IC50 [1]: 43.3 µM | IC50 ([2]; read-out: IC50): 379 µM | IC50 ([3]; read-out: IC50): 3560 µM | IC50 ([4]; read-out: IC50): 63.2 µM

O=c1[nH]c2ccccc2cc1/C=N/Cc1ccccc1
IC50 [1]: 368 µM | IC50 ([2]; read-out: IC50): 329 µM | IC50 ([3]; read-out: IC50): 3140 µM | IC50 [4]: Not Active

Cc1ccc2[nH]c(=O)c(/C=N/Cc3ccccc3)cc2c1
IC50 [1]: 607 µM | IC50 ([2]; read-out: IC50): 310 µM | IC50 ([3]; read-out: IC50): 6920 µM | IC50 [4]: Not Active

O=c1[nH]c2ccccc2cc1/C=N/CCO
IC50 [1]: 1210 µM | IC50 ([2]; read-out: IC50): 467 µM | IC50 ([3]; read-out: IC50): 3310 µM | IC50 [4]: Not Active

Cc1ccc2[nH]c(=O)c(/C=N/CCO)cc2c1
IC50 [1]: 1190 µM | IC50 ([2]; read-out: IC50): 1480 µM | IC50 ([3]; read-out: IC50): 4180 µM | IC50 ([4]; read-out: IC50): 498 µM

O=c1[nH]c2ccccc2cc1/C=N/c1ccccc1O
IC50 [1]: 11.7 µM | IC50 ([2]; read-out: IC50): 237 µM | IC50 ([3]; read-out: IC50): 1660 µM | IC50 ([4]; read-out: IC50): 22.8 µM

Cc1ccc2[nH]c(=O)c(/C=N/c3ccccc3O)cc2c1
IC50 [1]: 8.24 µM | IC50 ([2]; read-out: IC50): 286 µM | IC50 ([3]; read-out: IC50): 1350 µM | IC50 ([4]; read-out: IC50): 26.2 µM

O=c1[nH]c2ccccc2cc1/C=N/c1ccc(O)cc1
IC50 [1]: 7.15 µM | IC50 ([2]; read-out: IC50): 306 µM | IC50 [3]: Not Active | IC50 ([4]; read-out: IC50): 92.1 µM

Cc1ccc2[nH]c(=O)c(/C=N/c3ccc(O)cc3)cc2c1
IC50 [1]: 5.24 µM | IC50 ([2]; read-out: IC50): 235 µM | IC50 [3]: Not Active | IC50 ([4]; read-out: IC50): 88.5 µM

O=c1[nH]c2ccccc2cc1/C=N/Nc1ccccc1
IC50 [1]: 11.8 µM | IC50 ([2]; read-out: IC50): 306 µM | IC50 ([3]; read-out: IC50): 1000 µM | IC50 ([4]; read-out: IC50): 76.5 µM

Cc1ccc2[nH]c(=O)c(/C=N/Nc3ccccc3)cc2c1
IC50 [1]: 8.47 µM | IC50 ([2]; read-out: IC50): 309 µM | IC50 ([3]; read-out: IC50): 1470 µM | IC50 ([4]; read-out: IC50): 62.4 µM

O=c1[nH]c2ccccc2cc1/C=N/Nc1ccc([N+](=O)[O-])cc1
IC50 [1]: 11.4 µM | IC50 [2]: Not Active | IC50 ([3]; read-out: IC50): 245 µM | IC50 ([4]; read-out: IC50): 170 µM

Cc1ccc2[nH]c(=O)c(/C=N/Nc3ccc([N+](=O)[O-])cc3)cc2c1
IC50 [1]: 8.25 µM | IC50 [2]: Not Active | IC50 ([3]; read-out: IC50): 350 µM | IC50 ([4]; read-out: IC50): 109 µM

O=c1[nH]c2ccccc2cc1/C=N/Nc1ccc([N+](=O)[O-])cc1[N+](=O)[O-]
IC50 [1]: 142 µM | IC50 [2]: Not Active | IC50 ([3]; read-out: IC50): 375 µM | IC50 ([4]; read-out: IC50): 190 µM

Cc1ccc2[nH]c(=O)c(/C=N/Nc3ccc([N+](=O)[O-])cc3[N+](=O)[O-])cc2c1
IC50 [1]: 144 µM | IC50 [2]: Not Active | IC50 ([3]; read-out: IC50): 749 µM | IC50 [4]: Not Active

NS(=O)(=O)c1ccc(/N=C/c2cc3ccccc3[nH]c2=O)cc1
IC50 [1]: 1610 µM | IC50 ([2]; read-out: IC50): 169 µM | IC50 ([3]; read-out: IC50): 266 µM | IC50 ([4]; read-out: IC50): 266 µM

Cc1ccc2[nH]c(=O)c(/C=N/c3ccc(S(N)(=O)=O)cc3)cc2c1
IC50 [1]: 1200 µM | IC50 ([2]; read-out: IC50): 258 µM | IC50 [3]: Not Active | IC50 [4]: Not Active

N/N=C/c1cc2ccccc2[nH]c1=O
IC50 [1]: 20.6 µM | IC50 ([2]; read-out: IC50): 184 µM | IC50 ([3]; read-out: IC50): 365 µM | IC50 ([4]; read-out: IC50): 729 µM

Cc1ccc2[nH]c(=O)c(/C=N/N)cc2c1
IC50 [1]: 11.3 µM | IC50 ([2]; read-out: IC50): 153 µM | IC50 ([3]; read-out: IC50): 790 µM | IC50 ([4]; read-out: IC50): 641 µM

O=C(O)c1ccc(/N=C/c2cc3ccccc3[nH]c2=O)cc1
IC50 [1]: 438 µM | IC50 ([2]; read-out: IC50): 381 µM | IC50 [3]: Not Active | IC50 ([4]; read-out: IC50): 1660 µM

Cc1ccc2[nH]c(=O)c(/C=N/c3ccc(C(=O)O)cc3)cc2c1
IC50 [1]: 222 µM | IC50 ([2]; read-out: IC50): 409 µM | IC50 [3]: Not Active | IC50 [4]: Not Active

O=C(Cc1ccncc1)N/N=C/c1cc2ccccc2[nH]c1=O
IC50 [1]: 485 µM | IC50 ([2]; read-out: IC50): 197 µM | IC50 ([3]; read-out: IC50): 5090 µM | IC50 ([4]; read-out: IC50): 2850 µM

Cc1ccc2[nH]c(=O)c(/C=N/NC(=O)Cc3ccncc3)cc2c1
IC50 [1]: 882 µM | IC50 ([2]; read-out: IC50): 209 µM | IC50 ([3]; read-out: IC50): 4690 µM | IC50 ([4]; read-out: IC50): 3580 µM

NS(=O)(=O)CC(=O)N/N=C/c1cc2ccccc2[nH]c1=O
IC50 [1]: 8.91 µM | IC50 ([2]; read-out: IC50): 256 µM | IC50 ([3]; read-out: IC50): 8730 µM | IC50 ([4]; read-out: IC50): 1290 µM

Cc1ccc2[nH]c(=O)c(/C=N/NC(=O)CS(N)(=O)=O)cc2c1
IC50 [1]: 9.17 µM | IC50 ([2]; read-out: IC50): 147 µM | IC50 ([3]; read-out: IC50): 5830 µM | IC50 ([4]; read-out: IC50): 3350 µM

O=c1[nH]c2ccccc2cc1/C=N/O
IC50 [1]: 31.8 µM | IC50 ([2]; read-out: IC50): 463 µM | IC50 ([3]; read-out: IC50): 2010 µM | IC50 ([4]; read-out: IC50): 118 µM

Cc1ccc2[nH]c(=O)c(/C=N/O)cc2c1
IC50 [1]: 38.9 µM | IC50 ([2]; read-out: IC50): 389 µM | IC50 ([3]; read-out: IC50): 1980 µM | IC50 ([4]; read-out: IC50): 160 µM

O=C1O[C@H]([C@@H](O)CO)C(O)=C1O [ASCORBIC ACID]
IC50 [1]: 12.8 µM | IC50 ([2]; read-out: IC50): 15.6 µM | IC50 ([3]; read-out: IC50): 73.8 µM | IC50 ([4]; read-out: IC50): 43.8 µM

Cc1cc(C(C)(C)C)c(O)c(C(C)(C)C)c1 [BUTYLATED HYDROXYTOLUENE]
IC50 [1]: 37 µM | IC50 ([2]; read-out: IC50): 254 µM | IC50 ([3]; read-out: IC50): 24700 µM | IC50 ([4]; read-out: IC50): 65.8 µM
